The record followed here is ChEMBL document CHEMBL1123812, “Pyrroloisoquinoline antidepressants. 2. In-depth exploration of structure-activity relationships” (J Med Chem, 1987).

One may read the ED50 as the dose at which the effect has come halfway, by size or by number of responders. Broadly, the inhibition is the change of the read-out against control, counted positive when it falls. Low readings indicate a weak effect, high ones a strong effect. In general, Inhibition refers to the change of the read-out against control, counted positive when it falls. The low end stands for a response near the control, the high end for a response far below the control. In general, Ki refers to a dissociation constant, usually derived from enzyme kinetics or from competition with a known ligand. Low readings indicate tighter binding, high ones weaker binding.

Activity calls are given as the source filed them. Where only a bound is given, the exact number is not on record here.

The species named for experiment [1] is Mus musculus. The experiment in a line: Antagonism of tetrabenazine (TBZ)-induced depression in mice measured for ptosis. It is filed as functional. The settings on record: Mus musculus; read-out: ED50. In outline:
(§1)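 Nonfasted male Swiss Webster mice, 18–24 g, ten per dose level and in saline controls. Test compound given ip 30 min before tetrabenazine 32 mg/kg ip; dose expressed as free base. Motor activity and ptosis scored. Control response ≤90% corrected by Abbott's formula.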

The species entered for experiment [2] is Mus musculus. The experiment in a line: Antagonism of tetrabenazine (TBZ)-induced depression measured in mice by motor activity. It is filed as functional. The settings on record: Mus musculus; read-out: ED50. Put shortly:
as §1

For experiment [3], the species on record is Mus musculus. In words: Gross behavioral effects ascertained in mice; D indicates significant depressant properties. The class given is functional, organism-based. Put shortly:
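Male Swiss Webster albino mice, 18–24 g, three per dose, given ip 1, 3, 10, 30, 100 and 300 mg/kg. Gross behaviour observed and held 4 days. Estimated LD50 range from lethality count on day 4. Scored as weak stimulant/depressant, significant stimulant, significant depressant or overt convulsant.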

The target in experiment [4] is Norepinephrine transporter (Rattus norvegicus) (UniProt Q9WTR4). In words: Ability to inhibit the uptake of [3H]norepinephrine (NE) 0.1 uM concentration at rat brain synaptosomes. It is filed as functional, subcellular. In outline: (§2)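 Male Wistar rat brain synaptosomes (P2 fraction): hypothalamus for NE, striatum for DA, cerebral cortex for 5-HT. Buffer is Tris- or HEPES-buffered salt medium with glucose, ascorbate and nialamide, pH 7.4 at 37 °C. Preincubated 10 min at 37 °C with compound. Uptake started with [3H]NE 100–300 nM, [3H]DA 50–300 nM or [3H]5-HT 100–200 nM, incubated 3 min (DA) or 6–10 min (NE, 5-HT). Blanks held on ice. Filtered, counted by scintillation.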

The species named for experiment [5] is Rattus norvegicus. In words: Ability to inhibit the uptake of tritiated dopamine (DA) 1 uM concentration. It is filed as functional. In outline: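 Rat brain synaptosomal [3H]dopamine uptake: striatal P2 fraction, test compound at 1.00 μM. Preincubated at 37 °C, then 50–300 nM [3H]DA for 3 min. Blanks on ice. Filtration and scintillation counting; percent inhibition of control uptake.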

Experiment [6] has as its system Mus musculus. The experiment in a line: Ability to antagonise intraperitoneal dose; inactive (<10% antagonism) at 30 mgjkg is represented as I-30. It is filed as functional, organism-based. In outline:
as §1

Experiment [7] concerns the target Sodium-dependent serotonin transporter (Rattus norvegicus) (UniProt P31652). The experiment in a line: Ability to inhibit the uptake of [3H]- serotonin(5-HT) 0.1 uM concentration at rat brain synaptosomes. It is filed as functional, subcellular. In outline:
as §2

The species named for experiment [8] is Mus musculus. The experiment in a line: Gross behavioral effects ascertained in mice; C indicates overt convulsant. It is filed as functional, organism-based. In outline:
(§3)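 Male Swiss Webster mice, 18–24 g, three per dose, given ip doses of 1, 3, 10, 30, 100 and 300 mg/kg. Observed for gross behavior and held for 4 days. Scored as weak (W), stimulant (S), depressant (D) or convulsant (C).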

The test system of experiment [9] is Mus musculus. The experiment in a line: Ability to antagonise intraperitoneal dose; inactive (<10% antagonism) at 30 mg/kg is represented as I-30. The class given is functional, organism-based. Further details: dose 30 mg/kg. Put shortly: as §1
Experiment [10] has as its target Sodium-dependent dopamine transporter (Rattus norvegicus, UniProt P23977). In words: Inhibition of the uptake of tritiated dopamine (DA) in rat synaptosomes. It is filed as subcellular, Brain.
For another experiment, the target named is D(1A) dopamine receptor (Rattus norvegicus, UniProt P18901). In words: Binding affinity towards Dopamine receptor D1.
Experiment [11] deals with Muscarinic acetylcholine receptor (Rattus norvegicus) (UniProt P08482+P08483+P08485+P08911+P10980). The experiment in a line: Binding affinity towards Muscarinic acetylcholine receptor at 1.0 uM concentration. The class given is protein assay.
The target of experiment [12] is Adrenergic receptor alpha-2 (Rattus norvegicus) (UniProt P22086+P19328+P22909). In words: Binding affinity towards alpha-2 adrenergic receptor at 1.0 uM concentration. It is filed as protein assay.
Experiment [13] has as its target D(2) dopamine receptor (Rattus norvegicus) (UniProt P61169). The experiment in a line: Binding affinity towards dopamine receptor D2 at 1.0 uM concentration. In outline:
(§4)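 Rat brain crude synaptic membranes in 20 mM NaHEPES pH 7.5. Ligands: α1 cortex […] 0.4 nM, nonspecific with (-)-NE 100 μM, 30 min at 25 °C. […] D2 striatum [3H]spiperone 0.05 nM with (+)-butaclamol 1 μM, 45 min at 37 °C. S1 cortex [3H]5-HT 1 nM plus glutathione and MgCl2, with 5-HT 10 μM, 20 min at 37 °C. […] Samples filtered on GF/B and counted.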

Experiment [14] has as its target Norepinephrine transporter (Rattus norvegicus, UniProt Q9WTR4). The experiment in a line: Inhibition of uptake of tritiated norepinephrine (NE) in rat synaptosomes. The class given is subcellular, Brain.
For experiment [15], the species on record is Mus musculus. The experiment in a line: Gross behavioral effects ascertained in mice; S indicates significant stimulant properties. The class given is functional, organism-based. In outline: as §3
In experiment [16] the target is Serotonin 2 (5-HT2) receptor (Rattus norvegicus) (UniProt P30994+P08909+P14842). The experiment in a line: Binding affinity towards 5-hydroxytryptamine 2 receptor at 1.0 uM concentration. It is filed as protein assay. Put shortly: as §4
The target in experiment [17] is T1, Adrenergic receptor alpha-1 (Rattus norvegicus, UniProt P15823+P23944+P43140).
T1 sequence (P15823 whole entry): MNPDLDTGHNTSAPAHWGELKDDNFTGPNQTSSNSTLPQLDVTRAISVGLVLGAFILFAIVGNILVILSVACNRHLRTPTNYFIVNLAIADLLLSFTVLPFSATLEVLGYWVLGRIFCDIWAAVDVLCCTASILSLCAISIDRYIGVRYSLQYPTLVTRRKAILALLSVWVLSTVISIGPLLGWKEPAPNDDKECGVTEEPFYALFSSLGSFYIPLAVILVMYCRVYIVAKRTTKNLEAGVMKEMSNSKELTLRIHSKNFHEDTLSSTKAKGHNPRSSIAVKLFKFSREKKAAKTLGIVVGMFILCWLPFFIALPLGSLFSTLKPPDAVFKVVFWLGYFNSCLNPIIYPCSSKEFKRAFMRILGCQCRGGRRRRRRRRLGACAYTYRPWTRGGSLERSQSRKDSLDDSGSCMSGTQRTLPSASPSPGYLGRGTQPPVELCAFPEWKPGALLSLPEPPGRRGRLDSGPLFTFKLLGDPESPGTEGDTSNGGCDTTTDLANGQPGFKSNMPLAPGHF
T1 sequence (P23944 whole entry): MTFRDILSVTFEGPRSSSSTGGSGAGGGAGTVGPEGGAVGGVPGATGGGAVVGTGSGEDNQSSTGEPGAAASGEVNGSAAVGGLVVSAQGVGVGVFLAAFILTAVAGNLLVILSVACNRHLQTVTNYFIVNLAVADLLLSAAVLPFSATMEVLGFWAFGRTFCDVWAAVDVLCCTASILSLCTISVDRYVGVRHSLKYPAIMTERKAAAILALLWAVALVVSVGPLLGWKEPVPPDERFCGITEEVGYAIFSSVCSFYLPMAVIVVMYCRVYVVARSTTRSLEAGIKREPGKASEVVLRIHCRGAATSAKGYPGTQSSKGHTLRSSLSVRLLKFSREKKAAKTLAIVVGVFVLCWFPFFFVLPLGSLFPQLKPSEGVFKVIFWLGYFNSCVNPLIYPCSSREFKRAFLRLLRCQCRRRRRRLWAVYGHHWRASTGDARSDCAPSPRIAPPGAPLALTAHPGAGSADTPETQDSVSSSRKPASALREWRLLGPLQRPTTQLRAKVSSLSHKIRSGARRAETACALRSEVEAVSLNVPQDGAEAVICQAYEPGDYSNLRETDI
T1 sequence (P43140 whole entry): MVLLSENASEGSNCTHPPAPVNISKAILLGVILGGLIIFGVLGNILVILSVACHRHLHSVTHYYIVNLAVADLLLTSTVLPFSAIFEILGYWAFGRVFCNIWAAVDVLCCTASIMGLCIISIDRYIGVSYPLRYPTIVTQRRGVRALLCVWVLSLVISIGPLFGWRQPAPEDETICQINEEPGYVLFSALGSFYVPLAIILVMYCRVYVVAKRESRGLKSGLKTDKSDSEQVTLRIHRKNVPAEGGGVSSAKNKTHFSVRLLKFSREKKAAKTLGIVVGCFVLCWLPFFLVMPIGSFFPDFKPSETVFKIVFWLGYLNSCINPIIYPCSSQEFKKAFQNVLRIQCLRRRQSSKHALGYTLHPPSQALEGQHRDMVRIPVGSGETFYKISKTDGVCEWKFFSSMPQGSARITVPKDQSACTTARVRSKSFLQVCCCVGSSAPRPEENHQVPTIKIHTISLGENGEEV
The experiment in a line: Binding affinity towards alpha-1 adrenergic receptor. The class given is protein assay.

The target of experiment [18] is Sodium-dependent serotonin transporter (Rattus norvegicus) (UniProt P31652). In words: Inhibition of tritiated serotonin(5-HT) uptake at 0.1 uM concentration. It is filed as functional. In outline:
as §2

In experiment [19] the target is Sodium-dependent dopamine transporter (Rattus norvegicus) (UniProt P23977). The experiment in a line: Inhibition of tritiated dopamine (DA) uptake at 0.1 uM concentration. The class given is functional. In outline: as §2
For experiment [20], the species on record is Mus musculus. The experiment in a line: Gross behavioral effects ascertained in mice; W indicates weak stimulant or depressant activity of little significance. It is filed as functional, organism-based. Put shortly:
as §3

Experiment [21] is filed under the species Rattus norvegicus. The experiment in a line: Ability to inhibit the uptake of tritiated norepinephrine (NE) at 0.1 uM concentration. It is filed as functional. Put shortly:
as §2

Chain of Sodium-dependent serotonin transporter (Rattus norvegicus) (P31652 whole entry): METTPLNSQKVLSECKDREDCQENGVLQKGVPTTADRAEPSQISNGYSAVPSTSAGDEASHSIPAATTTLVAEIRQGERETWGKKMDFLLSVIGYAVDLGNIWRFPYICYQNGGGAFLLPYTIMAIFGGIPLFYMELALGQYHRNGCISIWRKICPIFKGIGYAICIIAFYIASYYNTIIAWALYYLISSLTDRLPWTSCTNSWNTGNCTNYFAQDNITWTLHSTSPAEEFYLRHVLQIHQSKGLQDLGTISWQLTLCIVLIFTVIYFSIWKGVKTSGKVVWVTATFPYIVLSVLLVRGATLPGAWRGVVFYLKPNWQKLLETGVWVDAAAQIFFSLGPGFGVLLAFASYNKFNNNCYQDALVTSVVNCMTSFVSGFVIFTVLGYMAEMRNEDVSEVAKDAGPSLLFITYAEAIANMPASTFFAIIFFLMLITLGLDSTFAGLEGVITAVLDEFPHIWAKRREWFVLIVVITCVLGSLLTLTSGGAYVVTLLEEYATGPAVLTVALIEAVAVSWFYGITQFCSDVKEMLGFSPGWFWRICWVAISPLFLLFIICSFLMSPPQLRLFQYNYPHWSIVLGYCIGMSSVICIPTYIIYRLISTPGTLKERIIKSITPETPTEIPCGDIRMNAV
Chain of Norepinephrine transporter (Rattus norvegicus) (Q9WTR4 as listed by the source): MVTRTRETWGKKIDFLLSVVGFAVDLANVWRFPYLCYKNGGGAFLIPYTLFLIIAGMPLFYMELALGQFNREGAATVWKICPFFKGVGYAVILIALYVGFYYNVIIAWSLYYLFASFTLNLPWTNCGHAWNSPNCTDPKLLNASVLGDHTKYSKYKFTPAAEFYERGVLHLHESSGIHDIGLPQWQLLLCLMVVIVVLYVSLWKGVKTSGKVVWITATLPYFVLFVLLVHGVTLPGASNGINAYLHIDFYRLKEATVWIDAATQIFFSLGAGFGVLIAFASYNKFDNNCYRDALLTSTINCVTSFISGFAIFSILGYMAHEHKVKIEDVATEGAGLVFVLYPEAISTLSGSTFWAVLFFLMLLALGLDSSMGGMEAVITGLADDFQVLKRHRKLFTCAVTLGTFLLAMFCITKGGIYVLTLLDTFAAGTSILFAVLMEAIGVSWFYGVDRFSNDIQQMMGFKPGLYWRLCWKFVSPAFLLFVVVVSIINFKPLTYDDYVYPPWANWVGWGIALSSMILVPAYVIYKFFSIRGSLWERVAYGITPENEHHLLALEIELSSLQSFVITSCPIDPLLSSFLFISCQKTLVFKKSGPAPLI
Chain of D(2) dopamine receptor (Rattus norvegicus) (P61169 whole entry): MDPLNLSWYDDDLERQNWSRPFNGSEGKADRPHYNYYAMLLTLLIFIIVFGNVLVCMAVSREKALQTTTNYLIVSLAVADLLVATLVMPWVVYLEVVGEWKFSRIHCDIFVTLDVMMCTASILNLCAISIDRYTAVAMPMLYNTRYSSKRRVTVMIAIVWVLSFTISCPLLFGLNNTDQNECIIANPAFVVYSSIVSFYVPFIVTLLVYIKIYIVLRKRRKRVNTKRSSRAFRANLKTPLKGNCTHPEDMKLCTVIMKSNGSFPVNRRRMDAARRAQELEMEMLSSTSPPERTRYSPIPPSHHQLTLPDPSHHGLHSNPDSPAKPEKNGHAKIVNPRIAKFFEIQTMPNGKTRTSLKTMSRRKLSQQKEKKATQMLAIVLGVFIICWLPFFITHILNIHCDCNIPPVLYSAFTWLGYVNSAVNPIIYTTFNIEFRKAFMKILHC
Chain of D(1A) dopamine receptor (P18901 whole entry): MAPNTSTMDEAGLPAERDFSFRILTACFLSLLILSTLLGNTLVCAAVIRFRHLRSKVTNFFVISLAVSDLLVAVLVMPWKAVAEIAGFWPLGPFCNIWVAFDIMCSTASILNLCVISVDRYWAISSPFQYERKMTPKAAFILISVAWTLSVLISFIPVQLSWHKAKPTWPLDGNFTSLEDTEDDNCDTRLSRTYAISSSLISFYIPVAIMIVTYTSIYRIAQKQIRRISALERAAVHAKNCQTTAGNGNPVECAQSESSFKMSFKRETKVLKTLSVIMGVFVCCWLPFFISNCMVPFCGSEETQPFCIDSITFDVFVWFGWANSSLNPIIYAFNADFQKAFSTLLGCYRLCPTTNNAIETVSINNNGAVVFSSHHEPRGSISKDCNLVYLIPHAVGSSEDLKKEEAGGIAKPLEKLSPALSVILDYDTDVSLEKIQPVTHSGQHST
Chain of Sodium-dependent dopamine transporter (P23977 whole entry): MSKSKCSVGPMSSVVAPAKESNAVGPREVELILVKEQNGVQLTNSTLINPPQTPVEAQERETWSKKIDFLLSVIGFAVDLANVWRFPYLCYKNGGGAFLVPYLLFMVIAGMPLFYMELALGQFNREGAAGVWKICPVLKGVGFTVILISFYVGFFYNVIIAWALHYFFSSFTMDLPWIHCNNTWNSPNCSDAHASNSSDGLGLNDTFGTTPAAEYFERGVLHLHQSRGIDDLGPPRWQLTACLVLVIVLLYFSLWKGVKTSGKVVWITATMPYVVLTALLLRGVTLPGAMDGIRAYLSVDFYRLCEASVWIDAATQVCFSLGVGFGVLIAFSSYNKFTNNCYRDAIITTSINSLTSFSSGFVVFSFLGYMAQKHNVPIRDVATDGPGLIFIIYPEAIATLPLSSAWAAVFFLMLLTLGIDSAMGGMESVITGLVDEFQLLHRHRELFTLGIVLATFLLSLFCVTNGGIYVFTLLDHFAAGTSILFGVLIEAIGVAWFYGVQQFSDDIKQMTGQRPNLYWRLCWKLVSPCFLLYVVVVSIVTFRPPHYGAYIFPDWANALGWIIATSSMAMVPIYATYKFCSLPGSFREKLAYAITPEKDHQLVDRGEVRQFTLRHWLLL
Chain of Sodium-dependent dopamine transporter (Rattus norvegicus) (P23977 whole entry): as above
Chain of Norepinephrine transporter (Q9WTR4 whole entry): as the sequence (Q9WTR4 as listed by the source) above
Chain of Serotonin 2 (5-HT2) receptor (Rattus norvegicus) (P08909 whole entry, looked up): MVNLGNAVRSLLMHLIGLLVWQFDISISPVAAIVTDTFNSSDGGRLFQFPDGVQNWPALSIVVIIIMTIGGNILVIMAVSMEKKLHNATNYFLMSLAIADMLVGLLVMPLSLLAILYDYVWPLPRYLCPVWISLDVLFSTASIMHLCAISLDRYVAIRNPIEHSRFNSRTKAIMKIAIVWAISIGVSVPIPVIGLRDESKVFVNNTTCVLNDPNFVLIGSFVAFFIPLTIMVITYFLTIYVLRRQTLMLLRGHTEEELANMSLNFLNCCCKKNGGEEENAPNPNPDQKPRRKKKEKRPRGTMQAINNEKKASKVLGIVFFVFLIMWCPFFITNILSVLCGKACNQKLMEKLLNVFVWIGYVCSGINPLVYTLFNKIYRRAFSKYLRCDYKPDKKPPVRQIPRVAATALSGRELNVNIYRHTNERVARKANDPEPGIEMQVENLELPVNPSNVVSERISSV
Chain of Serotonin 2 (5-HT2) receptor (Rattus norvegicus) (P14842 whole entry, looked up): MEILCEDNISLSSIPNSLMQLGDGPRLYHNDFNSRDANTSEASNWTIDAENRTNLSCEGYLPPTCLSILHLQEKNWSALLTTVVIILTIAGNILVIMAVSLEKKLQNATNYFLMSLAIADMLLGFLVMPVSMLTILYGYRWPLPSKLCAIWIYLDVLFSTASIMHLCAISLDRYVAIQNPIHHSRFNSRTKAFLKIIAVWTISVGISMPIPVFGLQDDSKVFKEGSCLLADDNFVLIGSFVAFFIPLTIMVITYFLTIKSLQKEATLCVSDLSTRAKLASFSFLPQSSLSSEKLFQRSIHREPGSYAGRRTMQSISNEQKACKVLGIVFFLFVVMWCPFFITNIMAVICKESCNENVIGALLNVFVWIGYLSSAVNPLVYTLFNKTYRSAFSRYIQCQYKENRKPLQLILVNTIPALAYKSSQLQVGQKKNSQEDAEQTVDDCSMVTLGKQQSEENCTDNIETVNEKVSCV
Chain of Serotonin 2 (5-HT2) receptor (Rattus norvegicus) (P30994 whole entry, looked up): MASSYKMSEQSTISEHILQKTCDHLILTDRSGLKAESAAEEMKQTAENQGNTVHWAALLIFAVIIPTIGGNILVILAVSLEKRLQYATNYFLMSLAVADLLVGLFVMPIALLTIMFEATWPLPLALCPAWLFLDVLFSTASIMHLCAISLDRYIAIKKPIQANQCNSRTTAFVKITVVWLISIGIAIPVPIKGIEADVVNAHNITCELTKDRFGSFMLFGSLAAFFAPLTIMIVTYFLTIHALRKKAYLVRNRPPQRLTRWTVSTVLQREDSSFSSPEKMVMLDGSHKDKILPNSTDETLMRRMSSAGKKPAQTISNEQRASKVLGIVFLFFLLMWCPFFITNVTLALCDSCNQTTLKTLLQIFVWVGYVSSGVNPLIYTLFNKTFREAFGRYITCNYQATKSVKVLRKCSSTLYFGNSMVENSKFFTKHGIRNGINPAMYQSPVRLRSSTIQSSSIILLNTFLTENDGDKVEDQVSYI

Consider `Br.CC(=O)Nc1ccc([C@@H]2CN3CCC[C@@H]3c3ccccc32)cc1`, for which the ED50 in the experiment filed under Mus musculus [1] stood at 0.042 mg/kg; in the experiment listed under Mus musculus [2] it was 0.037 mg/kg. For the same compound, the behavior result in the experiment listed under Mus musculus [3] is given as “Significant depressant”.
As to `c1ccc([C@H]2CN3CC[C@@H]4CCCC[C@@]43c3ccccc32)cc1`, the inhibition in experiment [4] came out at 3%; in experiment [7] it was 9%. This compound also had an Inhibition in the experiment listed under Rattus norvegicus [5] of 17%. The ED50 entry with Mus musculus [6] and with Mus musculus [9] was “inactive” in each case. In addition, the behavior entry in the experiment listed under Mus musculus [8] is reported as “Overt convulsant”.
Turning to `Br.Oc1cc2c(cc1O)[C@H]1CCCN1C[C@H]2c1ccccc1`, the Ki in experiment [10] turned out to be 43.5 nM; at D(1A) dopamine receptor it was 106 nM; in experiment [14], 10.5 nM; in experiment [17] it was 87 nM. Also, the ED50 worked out at 0.53 mg/kg in the experiment listed under Mus musculus [1] and 0.87 mg/kg in the experiment filed under Mus musculus [2]. The inhibition in experiment [11] worked out at 0%; in experiment [12], 21%; in [13], 20%; in experiment [16], 46%. Also, the behavior entry in the experiment filed under Mus musculus [15] is recorded as “Stimulant”.
Turning to `Br.Oc1cc2c(cc1O)[C@@H]1CCCN1C[C@H]2c1ccccc1`, the results for the inhibition in experiment [18], in experiment [19] and in experiment [13] were 0%, 22% and 19%, respectively. Also, the ED50 in the experiment listed under Mus musculus [1] and in the experiment listed under Mus musculus [2] was more than 60 mg/kg each time. On D(1A) dopamine receptor, this compound had a Ki of 64 nM. For the same compound, in the experiment filed under Mus musculus [20], the behavior result was “Partial stimulant”. For the same compound, the Inhibition in the experiment listed under Rattus norvegicus [21] was determined as 35%.
In the case of `C[C@@]12CCCN1C[C@@H](c1ccccc1)c1ccccc12`, the inhibition in experiment [4] is 2%; in [7], 23%. In the experiment listed under Rattus norvegicus [5], this compound displayed an Inhibition of 25%. Further, the ED50 entry with Mus musculus [6] and with Mus musculus [9] was “inactive” in each case. The behavior entry in the experiment filed under Mus musculus [8] is “Overt convulsant”.
Turning to `Br.C[C@@]1(c2ccccc2)CN2CCC[C@H]2c2ccccc21`, the inhibition stood at 19% in [4] and 14% in [7]. Further, the Inhibition in the experiment filed under Rattus norvegicus [5] stood at 50%. For the same compound, the ED50 in the experiment filed under Mus musculus [1] is 16.2 mg/kg; in the experiment filed under Mus musculus [2] it was 22.5 mg/kg. Besides, the behavior result in the experiment filed under Mus musculus [20] was “Weak”.
